Source: ChEMBL document CHEMBL1131615, “Synthesis and tyrosine kinase inhibitory activity of a series of 2-amino-8H-pyrido[2,3-d]pyrimidines: identification of potent, selective platelet-derived growth factor receptor tyrosine kinase inhibitors” (J Med Chem, 1998)

Experiments:
[1] = molecular target: Proto-oncogene tyrosine-protein kinase Src (Mus musculus, UniProt P05480); test: Inhibition of mouse c-Src tyrosine kinase
[2] = molecular target: Platelet-derived growth factor receptor (Mus musculus, UniProt P05622+P26618); test: Inhibition against of platelet-derived growth factor receptor (PDGFr)
[3] = molecular target: Fibroblast growth factor receptor (Mus musculus, UniProt P21803+Q03142+P16092+Q61851); test: Inhibition of mouse fibroblast growth factor receptor tyrosine kinase (FGFr); type: protein assay
[4] = molecular target: T1, Platelet-derived growth factor receptor (PDGFr) (Rattus norvegicus, UniProt P20786+Q05030); test: Inhibition of PDGF-stimulated Platelet-derived growth factor receptor autophosphorylation in C6 rat glioma cells after 2 hr; type: cell-based
Rattus norvegicus [5] = test: Compound was tested for area under concentration -time curve from time 0 to time of last detectable concentration in three male Wistar rats at a single 5 mg/kg oral gavage dose; type: ADME, organism-based; set-up: dose 5 mg/kg, route oral; settings: in vivo
Summary of the method: (§1)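 Single 5 mg/kg oral gavage dose given to three male Wistar rats, in 17% PEG 400/83% methylcellulose (0.5%). Heparinized plasma was taken by jugular vein cannula from 0 to 48 h; lower limit of quantitation was 10 ng/mL. Noncompartmental analysis: t1/2 = 0.693/λz (log-linear terminal regression); AUC by trapezoidal rule, extrapolated to infinity.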

C6 [6] = test: C6 glioma 3-day proliferation followed by soft agar growth without treatment; type: functional, cell-based; settings: Rattus norvegicus, C6, 72 h
Summary of the method: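 C6 rat glioma cells exposed to a range of compound concentrations for 3 days in culture, then cloned in soft agar with drug removed. IC50 derived.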

C6 [7] = test: Inhibition of rat C6 glioma cell proliferation in sulforhodamine B assay; type: functional, cell-based
Summary of the method: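 C6 rat glioma cells cultured 4 days with a range of compound concentrations; growth read by sulforhodamine B staining, giving IC50.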

C6 [8] = test: C6 glioma 3-day proliferation followed by soft agar growth with continuous treatment; type: functional, cell-based; settings: Rattus norvegicus, C6, 72 h
Summary of the method: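 C6 rat glioma cells exposed to a range of compound concentrations for 3 days in culture, then cloned in soft agar with drug kept present throughout colony growth. IC50 derived.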

[9] = Compound was tested for time to reach Cmax in three male Wistar rats at a single 5 mg/kg oral gavage dose.; type: ADME, organism-based; set-up: dose 5 mg/kg, route oral; settings: rat, in vivo; summary of the method: as §1
Rattus norvegicus [10] = test: Compound was tested for area under concentration -time curve from time 0 to time infinity in three male Wistar rats at a single 5 mg/kg oral gavage dose.; type: ADME, organism-based; set-up: dose 5 mg/kg, route oral; settings: in vivo; summary of the method: as §1
[11] = Compound was tested for apparent terminal phase elimination half life in three male Wistar rats at a single 5 mg/kg oral gavage dose; type: ADME, organism-based; set-up: dose 5 mg/kg, route oral; settings: rat, in vivo; summary of the method: as §1
[12] = Compound was tested for maximum observed concentration in three male Wistar rats at a single 5 mg/kg oral gavage dose; type: ADME, organism-based; set-up: dose 5 mg/kg, route oral; settings: rat, in vivo; summary of the method: as §1
DU-145 [13] = test: Delay between treated (T) and control (C) DU-145 cell tumors reaching 750 mg at 48 mg/kg peroral dose, days 16-20,23-27,30-34 administration; type: functional; settings: route oral
Summary of the method: (§2)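 Nude mice (18-22 g), randomized, implanted sc in the right axilla on day 0 with tumor fragments maintained by serial passage in nude mice. Tumors were C6 rat glioma, NIH 3T3 transfected with human PDGF ββ, or DU-145 prostate. At least 6 mice per group, 12 controls. Oral dosing by average cage weight on the stated days.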

C6 [14] = test: Delay between treated (T) and control (C) C6 glioma cell tumors reaching 750 mg at 40 mg/kg peroral dose, days 1-15 administration; type: functional; settings: route oral; summary of the method: as §2
C6 [15] = test: Weight change after 40 mg/kg peroral dose, days 1-15 treatment of C6 glioma cell tumor; type: functional; settings: route oral; summary of the method: as §2
Mus musculus [16] = test: Net reduction in PDGF-transfected cell tumor burden after 20 mg/kg peroral dose, days 1-15 administration; type: functional; settings: route oral
Summary of the method: (§3)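 Tumor lines (C6 rat glioma; NIH 3T3 fibroblasts transfected with human PDGF-ββ; DU-145 prostatic adenocarcinoma) were kept by serial passage in nude mice. Randomized nude mice weighing 18-22 g received sc tumor fragments in the right axilla on day 0, with at least 6 per treated group and 12 controls. Oral dosing was based on average cage weight. Net cell kill is given as log10.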

DU-145 [17] = test: Net reduction in DU-145 cell tumor burden after 48 mg/kg peroral dose, days 16-20,23-27,30-34 administration; type: functional; settings: route oral; summary of the method: as §3
Mus musculus [18] = test: Weight change after 20 mg/kg peroral dose, days 1-15 treatment of PDGF-transfected cell tumor; type: functional, organism-based; set-up: dose 20 mg/kg; summary of the method: as §2
Mus musculus [19] = test: Ratio of treated/control PDGF-transfected cell tumor mass at 20 mg/kg peroral dose, days 1-15 administration; type: functional; settings: route oral
Summary of the method: (§4)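 Nude mouse sc axillary tumor-fragment xenografts implanted on day 0 (6-8 treated, 12 controls), with oral dosing on the stated schedule. T/C = median treated tumor mass / median control tumor mass × 100%, on the last therapy day.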

DU-145 [20] = test: Weight change after 48 mg/kg peroral dose, days 16-20,23-27,30-34 treatment of DU-145 cell tumor
DU-145 [21] = test: Ratio of treated/control DU-145 cell tumor mass at 48 mg/kg peroral dose, days 16-20, 23-27, 30-34 administration; type: functional; settings: route oral; summary of the method: as §4
C6 [22] = test: Net reduction in C6 glioma cell tumor burden after 40 mg/kg peroral dose, days 1-15 administration; type: functional; settings: route oral; summary of the method: as §3
C6 [23] = test: Ratio of treated/control C6 glioma cell tumor mass at 40 mg/kg peroral dose, days 1-15 administration; type: functional; settings: route oral; summary of the method: as §4
Rattus norvegicus [24] = test: Compound was tested for area under concentration -time curve from time 0 to time infinity in three male Wistar rats at a single 5 mg/kg oral gavage dose; type: ADME, organism-based; set-up: dose 5 mg/kg, route oral; settings: in vivo; summary of the method: as §1
Mus musculus [25] = test: Delay between treated (T) and control (C) PDGF-transfected cell tumors reaching 750 mg at 20 mg/kg peroral dose, days 1-15 administration; type: functional; settings: route oral; summary of the method: as §2
[26] = molecular target: T1, Platelet-derived growth factor receptor (PDGFr); test: Inhibition of PDGF-stimulated Platelet-derived growth factor receptor autophosphorylation in rat aortic vascular smooth muscle cells (RAVSMCs) after 2 hr

Chain of Proto-oncogene tyrosine-protein kinase Src (P05480 2-535 limits assumed): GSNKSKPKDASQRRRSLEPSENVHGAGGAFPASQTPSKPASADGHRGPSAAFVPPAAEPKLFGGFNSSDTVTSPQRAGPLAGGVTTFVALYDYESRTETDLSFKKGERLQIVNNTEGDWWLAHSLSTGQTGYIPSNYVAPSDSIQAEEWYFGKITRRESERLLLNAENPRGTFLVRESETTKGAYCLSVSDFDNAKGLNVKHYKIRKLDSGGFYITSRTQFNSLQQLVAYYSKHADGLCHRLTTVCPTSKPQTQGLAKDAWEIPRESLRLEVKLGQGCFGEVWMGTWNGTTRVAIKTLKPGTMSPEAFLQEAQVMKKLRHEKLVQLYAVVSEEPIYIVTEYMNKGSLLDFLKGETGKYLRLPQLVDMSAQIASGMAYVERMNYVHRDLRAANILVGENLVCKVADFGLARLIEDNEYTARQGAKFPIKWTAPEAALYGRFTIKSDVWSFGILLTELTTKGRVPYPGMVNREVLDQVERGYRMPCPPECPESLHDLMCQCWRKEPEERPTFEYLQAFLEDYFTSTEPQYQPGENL

SMILES: Cn1c(=O)c(-c2ccsc2)cc2cnc(Nc3ccncc3)nc21
- IC50 [1]: 1.7 µM
- IC50 [2]: 0.48 µM
- IC50 [3]: 22.6 µM

SMILES: CCn1c(=O)c(-c2c(Cl)cccc2Cl)cc2cnc(N)nc21
- IC50 [1]: 0.16 µM
- IC50 [2]: 0.98 µM

SMILES: CCCCn1c(=O)c(-c2c(Cl)cccc2Cl)cc2cnc(N)nc21
- IC50 [1]: 0.33 µM
- IC50 [2]: 1.2 µM
- IC50 [3]: 0.58 µM

SMILES: Nc1ncc2cc(-c3c(Cl)cccc3Cl)c(=O)n(Cc3ccncc3)c2n1
- IC50 [1]: 0.63 µM
- IC50 [2]: 1.2 µM

SMILES: CN(C)CCCn1c(=O)c(-c2c(Cl)cccc2Cl)cc2cnc(N)nc21
- IC50 [1]: 0.05 µM
- IC50 [2]: 1.8 µM
- IC50 [3]: 0.88 µM

SMILES: Cn1c(=O)c(-c2ccsc2)cc2cnc(N)nc21
- IC50 [1]: > 50 µM
- IC50 [2]: 24.4 µM
- IC50 [3]: > 50 µM

SMILES: CC(C)(C)OC(=O)Cn1c(=O)c(-c2c(Cl)cccc2Cl)cc2cnc(N)nc21
- IC50 [1]: 0.56 µM
- IC50 [2]: 7.2 µM
- IC50 [3]: 1.7 µM

SMILES: Nc1ncc2cc(-c3c(Cl)cccc3Cl)c(=O)n(Cc3ccccc3)c2n1
- IC50 [1]: 0.16 µM
- IC50 [2]: 4.2 µM
- IC50 [3]: 1.4 µM

SMILES: Cn1c(=O)c(-c2ccc(-c3ccccc3)cc2)cc2cnc(Nc3ccccc3)nc21
- IC50 [1]: > 50 µM
- IC50 [2]: > 50 µM
- IC50 [3]: > 50 µM

SMILES: CCn1c(=O)c(-c2ccsc2)cc2cnc(Nc3ccccc3)nc21
- IC50 [1]: 41 µM
- IC50 [4]: > 0.025 µM
- IC50 [2]: 0.41 µM
- IC50 [3]: > 50 µM

SMILES: Cn1c(=O)c(-c2ccccc2)cc2cnc(Nc3ccccc3)nc21
- IC50 [1]: 2.4 µM
- IC50 [2]: 0.29 µM
- IC50 [3]: 5 µM

SMILES: CC(C)Cn1c(=O)c(-c2c(Cl)cccc2Cl)cc2cnc(N)nc21
- IC50 [1]: 0.89 µM
- IC50 [2]: 1.6 µM
- IC50 [3]: 0.5 µM

SMILES: CCn1c(=O)c(-c2ccccc2)cc2cnc(Nc3ccncc3)nc21
- IC50 [1]: 0.41 µM
- AUC (Rattus norvegicus [5]): 4.76 µg·h/mL
- IC50 (C6 [6]): 13.2 µM
- IC50 (C6 [7]): 7.2 µM
- IC50 [4]: 0.058 µM
- IC50 (C6 [8]): 4.9 µM
- Tmax [9]: 1.5 h
- IC50 [2]: 0.074 µM
- AUC (Rattus norvegicus [10]): 5.24 µg·h/mL
- IC50 [3]: 1.1 µM
- half-life [11]: 3.72 h
- Cmax [12]: 0.73 µg/mL

SMILES: CCN(CC)CCOc1ccc(Nc2ncc3cc(-c4ccccc4)c(=O)n(CC)c3n2)cc1
- IC50 [1]: 0.031 µM
- AUC (Rattus norvegicus [5]): 0.525 µg·h/mL
- IC50 (C6 [6]): 0.15 µM
- T-C (DU-145 [13]): 11.4 days
- T-C (C6 [14]): 9.6 days
- IC50 (C6 [7]): 1.2 µM
- IC50 [4]: 0.003 µM
- IC50 (C6 [8]): 0.12 µM
- Weight change (C6 [15]): -0.7 g
- Net log cell kill (Mus musculus [16]): -1.2
- Net log cell kill (DU-145 [17]): -0.4
- Weight change (Mus musculus [18]): Weight gain
- Tmax [9]: 2.67 h
- T/C (Mus musculus [19]): 1%
- Weight change (DU-145 [20]): Weight gain
- IC50 [2]: 0.031 µM
- T/C (DU-145 [21]): 40%
- IC50 [3]: 0.088 µM
- Net log cell kill (C6 [22]): -0.3
- half-life [11]: 6.65 h
- T/C (C6 [23]): 0%
- AUC (Rattus norvegicus [24]): 0.828 µg·h/mL
- Cmax [12]: 0.0783 µg/mL
- T-C (Mus musculus [25]): 6.9 days

SMILES: CNc1ncc2cc(-c3ccsc3)c(=O)n(C)c2n1
- IC50 [1]: > 50 µM
- IC50 [2]: > 50 µM
- IC50 [3]: > 50 µM

SMILES: Nc1ncc2cc(-c3c(Cl)cccc3Cl)c(=O)n(CC(=O)O)c2n1
- IC50 [1]: > 50 µM
- IC50 [2]: > 50 µM
- IC50 [3]: 7.9 µM

SMILES: CCN(CC)CCOc1ccc(Nc2ncc3cc(-c4ccsc4)c(=O)n(C)c3n2)cc1
- IC50 [1]: 0.21 µM
- IC50 [2]: 0.054 µM
- IC50 [3]: 2.9 µM
- IC50 [26]: 0.054 µM

SMILES: Nc1ncc2cc(-c3c(Cl)cccc3Cl)c(=O)n(CCCOCc3ccccc3)c2n1
- IC50 [1]: 1.4 µM
- IC50 [2]: 6.8 µM
- IC50 [3]: 3.2 µM

SMILES: CCCn1c(=O)c(-c2c(Cl)cccc2Cl)cc2cnc(N)nc21
- IC50 [1]: 0.63 µM
- IC50 [2]: 1.2 µM
- IC50 [3]: 0.51 µM

SMILES: CCN(CC)CCOc1ccc(Nc2ncc3cc(-c4c(Cl)cccc4Cl)c(=O)n(CC)c3n2)cc1
- IC50 [1]: 0.017 µM
- IC50 [2]: 0.15 µM
- IC50 [3]: 0.03 µM

SMILES: Nc1ncc2cc(-c3c(Cl)cccc3Cl)c(=O)n(CCCO)c2n1
- IC50 [1]: 0.18 µM
- IC50 [2]: 1.1 µM
- IC50 [3]: 0.37 µM

SMILES: Cn1c(=O)c(-c2ccsc2)cc2cnc(Nc3ccccc3)nc21
- IC50 [1]: 8.1 µM
- IC50 [2]: 0.8 µM
- IC50 [3]: > 50 µM

SMILES: Cn1c(=O)c(-c2c(Cl)cccc2Cl)cc2cnc(N)nc21
- IC50 [1]: 0.26 µM
- IC50 [2]: 3.8 µM
- IC50 [3]: 1.3 µM

SMILES: Cn1c(=O)c(-c2ccccc2)cc2cnc(Nc3ccncc3)nc21
- IC50 [1]: 0.47 µM
- IC50 [2]: 0.32 µM
- IC50 [3]: 4.7 µM

SMILES: CCN(CC)CCOc1ccc(Nc2ncc3cc(-c4ccccc4)c(=O)n(C)c3n2)cc1
- IC50 [1]: 0.14 µM
- IC50 [2]: 0.042 µM
- IC50 [3]: 0.35 µM

SMILES: COC(=O)Cn1c(=O)c(-c2c(Cl)cccc2Cl)cc2cnc(N)nc21
- IC50 [1]: 0.34 µM
- IC50 [2]: 5 µM
- IC50 [3]: 1.7 µM

SMILES: CCn1c(=O)c(-c2ccccc2)cc2cnc(Nc3ccccc3)nc21
- IC50 [1]: 1.8 µM
- IC50 [4]: > 0.025 µM
- IC50 [2]: 0.18 µM
- IC50 [3]: 1.5 µM
- IC50 [26]: 0.0046 µM

SMILES: Cn1c(=O)c(-c2cccs2)cc2cnc(Nc3ccccc3)nc21
- IC50 [1]: > 50 µM
- IC50 [2]: 0.95 µM
- IC50 [3]: > 50 µM
